Reference: ChEMBL document CHEMBL4371098, “C-Phycocyanin from Spirulina Inhibits α-Synuclein and Amyloid-β Fibril Formation but Not Amorphous Aggregation” (J Nat Prod, 2019)
Activity calls are given as the source filed them. The calls are words filed in the database; no cut-off is given here.

How the values were obtained:
[1] = tested on: Alpha-synuclein (Homo sapiens), P37840 [A53T]; experiment: Inhibition of preformed fibrils of human alpha-synuclein A53T mutant expressed in Escherichia coli BL21(DE3) at 5 uM treated after 60 hrs during fibril elongation phase by ThT fluorescence assay
In short: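 ThT-monitored αS (10 μM) aggregation at 37 °C in 500 mM ammonium acetate pH 7.4; C-PC (5 μM) added at 60 h during elongation, and fluorescence (440/490 nm) followed afterwards; n = 3.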

[2] = target: Amyloid-beta precursor protein (Homo sapiens) (UniProt P05067); experiment: Inhibition of amyloid beta (1 to 42) (unknown origin) fibril formation at 2 uM after 2 hrs by uranyl acetate staining based transmission electron microscopic method
In short: (§1)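 End-point samples from ThT aggregation assays (αS or Aβ 10 μM, C-PC 2 μM; αS 100 h, Aβ40 25 h, Aβ42 2 h) adsorbed on carbon-coated grids, negatively stained with 2% (w/v) uranyl acetate, imaged by TEM.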

[3] = tested on: Alpha-synuclein (Homo sapiens), P37840 [A53T]; experiment: Inhibition of fibril formation of human alpha-synuclein A53T mutant expressed in Escherichia coli BL21(DE3) after 100 hrs by ThT fluorescence assay
In short: (§2)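 αS (10 μM) incubated 100 h at 37 °C in 500 mM ammonium acetate pH 7.4 with C-PC at αS:C-PC 2:1 to 200:1; ThT read at 440/490 nm; inhibition = end-point (100 h) ThT fluorescence with C-PC as percentage of αS alone; n = 3, mean ± SEM.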

[4] = target: Amyloid-beta precursor protein (Homo sapiens) (UniProt P05067); experiment: Inhibition of amyloid beta (1 to 40) (unknown origin) fibril formation at protein to compound ratio of 5:1 after 100 hrs by ThT fluorescence assay
In short: (§3)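 Aβ40 or Aβ42 (10 μM; NaOH-pretreated stock for monomerization) incubated with C-PC at 5:1 Aβ:C-PC in 500 mM ammonium acetate pH 7.4, 37 °C, sealed plates, up to 100 h; ThT fluorescence 440/490 nm; triplicate, mean ± SEM.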

[5] = tested on: Alpha-synuclein (Homo sapiens), P37840 [A53T]; experiment: Binding affinity to human alpha-synuclein A53T mutant expressed in Escherichia coli BL21(DE3) assessed as compound-protein stable complex formation at 2 uM after 20 hrs by native mass spectrometry analysis
In short: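 αS (10 μM) incubated with C-PC (2 μM) at 40 °C for 20 h, then analysed by native nanoelectrospray MS for αS–C-PC complex peaks versus monomer/dimer and C-PC oligomer species.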

[6] = tested on: Alpha-synuclein (Homo sapiens), P37840 [A53T]; experiment: Induction of conformational changes in human alpha-synuclein A53T mutant expressed in Escherichia coli BL21(DE3) assessed as ion population arrival time distribution at 2 uM after 20 hrs by ion mobility-mass spectrometry analysis (reference value: 5.23 milliseconds)
Catalase (Bos taurus) = target: T1, Catalase (Bos taurus) (UniProt P00432); experiment: Inhibition of heat-induced amorphous aggregation of bovine liver catalase at 2.5 uM measured over 2 hrs by light scattering assay
T1 sequence (whole entry): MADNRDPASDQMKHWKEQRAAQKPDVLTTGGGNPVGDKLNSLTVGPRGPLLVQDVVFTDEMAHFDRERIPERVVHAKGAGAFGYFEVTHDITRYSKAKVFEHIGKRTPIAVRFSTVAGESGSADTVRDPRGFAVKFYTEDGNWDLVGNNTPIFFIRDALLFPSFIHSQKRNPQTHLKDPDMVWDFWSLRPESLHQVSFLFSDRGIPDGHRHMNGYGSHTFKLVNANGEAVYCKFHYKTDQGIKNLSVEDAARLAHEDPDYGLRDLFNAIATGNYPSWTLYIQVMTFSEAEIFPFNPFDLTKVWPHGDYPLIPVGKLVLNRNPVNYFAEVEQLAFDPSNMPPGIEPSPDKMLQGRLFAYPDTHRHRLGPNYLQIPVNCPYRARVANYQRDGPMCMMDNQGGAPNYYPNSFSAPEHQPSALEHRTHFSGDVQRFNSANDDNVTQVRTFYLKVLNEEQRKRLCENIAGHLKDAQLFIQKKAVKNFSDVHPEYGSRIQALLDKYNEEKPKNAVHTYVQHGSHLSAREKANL
In short: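 Catalase (5 μM) aggregated by heating at 55 °C; absorbance (light scattering) at 340 nm tracked for 2 h with or without C-PC (2.5 μM); triplicate, mean ± SEM.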

[7] = target: Amyloid-beta precursor protein (Homo sapiens) (UniProt P05067); experiment: Inhibition of amyloid beta (1 to 40) (unknown origin) fibril formation at 2 uM after 25 hrs by uranyl acetate staining based transmission electron microscopic method; in short: as §1
[8] = tested on: Alpha-synuclein (Homo sapiens), P37840 [A53T]; experiment: Inhibition of fibril formation of human alpha-synuclein A53T mutant expressed in Escherichia coli BL21(DE3) at protein to compound molar ratio of 200:1 after 100 hrs by ThT fluorescence assay relative to control; conditions: concentration not given here; in short: as §2
[9] = tested on: Alpha-synuclein (Homo sapiens), P37840 [A53T]; experiment: Binding affinity to human 15N-labeled alpha-synuclein A53T mutant expressed in Escherichia coli BL21(DE3) assessed as chemical perturbation at H50 at 7.5 uM by 2D 1H-15N HSQC NMR analysis
In short: (§4)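 Uniformly 15N-labelled monomeric αS (grown in M9 medium with [15N]NH4Cl, IPTG-induced) titrated with C-PC; 1H–15N HSQC spectra in 10 mM Na2HPO4, 100 mM NaCl, pH 7.4; amide chemical shift changes and signal-to-noise monitored using prior resonance assignments.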

[10] = tested on: Alpha-synuclein (Homo sapiens), P37840 [A53T]; experiment: Binding affinity to human 15N-labeled alpha-synuclein A53T mutant expressed in Escherichia coli BL21(DE3) assessed as reduction in signal to noise ratio at 7.5 uM by 2D 1H-15N HSQC NMR analysis; in short: as §4
[11] = tested on: Alpha-synuclein (Homo sapiens), P37840 [A53T]; experiment: Binding affinity to human alpha-synuclein A53T mutant expressed in Escherichia coli BL21(DE3) assessed as compound-protein stable complex formation at 2 uM after 20 hrs by size-exclusion chromatographic method
[12] = tested on: Alpha-synuclein (Homo sapiens), P37840 [A53T]; experiment: Inhibition of fibril formation of human alpha-synuclein A53T mutant expressed in Escherichia coli BL21(DE3) assessed as reduction in mature fibrils formation at 2 uM after 100 hrs by uranyl acetate staining based transmission electron microscopic method; in short: as §1
[13] = target: Amyloid-beta precursor protein (Homo sapiens) (UniProt P05067); experiment: Inhibition of amyloid beta (1 to 42) (unknown origin) fibril formation at protein to compound ratio of 5:1 after 100 hrs by ThT fluorescence assay; in short: as §3
[14] = Self fibrillation of the compound in pH 7.4 ammonium acetate buffer after 100 hrs by ThT fluorescence assay
In short: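 C-PC alone incubated in 500 mM ammonium acetate pH 7.4 at 37 °C with ThT; fluorescence at 440/490 nm tracked over time.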

Saccharomyces cerevisiae = experiment: Inhibition of heat-induced amorphous aggregation of yeast ADH at 2.5 uM measured over 2 hrs by light scattering assay
In short: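 ADH (5 μM) aggregation induced with 20 mM DTT and 2 mM EDTA (final) at 42 °C; light scattering followed as absorbance at 340 nm over 2 h, with or without C-PC (2.5 μM); triplicate, mean ± SEM.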

Chain of Amyloid-beta precursor protein (Homo sapiens) (P05067 whole entry): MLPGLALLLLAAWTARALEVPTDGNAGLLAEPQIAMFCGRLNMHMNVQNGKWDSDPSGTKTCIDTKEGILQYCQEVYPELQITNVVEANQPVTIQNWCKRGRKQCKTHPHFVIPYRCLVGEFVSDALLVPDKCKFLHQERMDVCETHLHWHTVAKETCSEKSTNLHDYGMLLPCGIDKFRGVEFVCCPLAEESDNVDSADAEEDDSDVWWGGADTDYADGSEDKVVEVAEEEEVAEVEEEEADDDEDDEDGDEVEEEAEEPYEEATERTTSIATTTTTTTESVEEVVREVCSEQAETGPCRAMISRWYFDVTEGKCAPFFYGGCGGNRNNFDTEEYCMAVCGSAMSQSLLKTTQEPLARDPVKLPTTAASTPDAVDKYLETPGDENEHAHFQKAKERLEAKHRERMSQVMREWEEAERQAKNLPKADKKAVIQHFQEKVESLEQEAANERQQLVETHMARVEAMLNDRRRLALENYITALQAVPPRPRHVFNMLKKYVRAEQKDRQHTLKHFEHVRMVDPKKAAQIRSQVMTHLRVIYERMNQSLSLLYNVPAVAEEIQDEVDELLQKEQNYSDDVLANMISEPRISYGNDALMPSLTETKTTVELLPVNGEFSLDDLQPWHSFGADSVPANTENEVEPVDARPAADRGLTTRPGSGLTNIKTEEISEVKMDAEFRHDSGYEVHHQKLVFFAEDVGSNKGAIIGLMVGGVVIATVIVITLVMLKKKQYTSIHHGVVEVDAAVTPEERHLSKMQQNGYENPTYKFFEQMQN

inhibition [1]: Active
inhibition [2]: Active
inhibition [3]: Dose-dependent effect
inhibition [4]: Active
Activity [5]: inactive
TIME [6]: 1.4e-06 h
inhibition (Catalase (Bos taurus)): inactive
inhibition [7]: Active
inhibition [8]: 50%
Activity [9]: Active
Activity [10]: Active
Activity [11]: inactive
inhibition [12]: Active
inhibition [13]: Active
inhibition (Saccharomyces cerevisiae): inactive
Compound: C/C=C1/C(=C\c2[nH]c(/C=C3N=C(/C=C4/NC(=O)C(CC)=C4C)C(C)=C/3CCC(=O)O)c(CCC(=O)O)c2C)NC(=O)C1C (stereo unspecified)
Activity [14]: inactive
